Screens: PubChem BioAssay, The Scripps Research Institute Molecular Screening Center
Sampled rows, rich in hits. Any-hit rate of the full collection: about 2.6%.
OXTR ag: agonists of human oxytocin receptor; P30559; CHO-OTR cells, Fluo-8 calcium fluorescence; normalized: DMSO 0%, oxytocin 100%; activation, % at 3 µM; 320,000 tested, 0.32% active;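 active means activation above the mean of all tested compounds plus 3 SD, cutoff set per screening run, cut at about 20% in these data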;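 further: peak over basal fluorescence ratio from a 100 s FLIPR kinetic read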
Target sequence (P30559 whole entry, looked up): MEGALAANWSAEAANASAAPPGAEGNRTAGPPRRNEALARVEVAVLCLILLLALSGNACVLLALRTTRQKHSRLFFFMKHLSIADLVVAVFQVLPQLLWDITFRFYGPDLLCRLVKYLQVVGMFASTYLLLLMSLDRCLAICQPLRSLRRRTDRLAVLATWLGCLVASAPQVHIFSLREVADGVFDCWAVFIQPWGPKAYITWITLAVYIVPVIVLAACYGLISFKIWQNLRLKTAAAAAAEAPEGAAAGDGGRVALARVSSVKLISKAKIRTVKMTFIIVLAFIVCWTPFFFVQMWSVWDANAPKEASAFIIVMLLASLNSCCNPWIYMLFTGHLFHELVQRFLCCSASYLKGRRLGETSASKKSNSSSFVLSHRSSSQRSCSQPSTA
OX1R antag-1: blocks the human orexin 1 receptor; O43613; CHO/OX1R cells, Fluo-8 calcium fluorescence, orexin A; inhibition, % at 5 µM; 330,000 tested, 0.43% active;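 active means inhibition above its plate's threshold, mean inhibition of all tested compounds on the plate plus 3 SD, cut at about 37% in these data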;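 further: 0% = orexin A challenge wells and 100% = SB-334867-A antagonist wells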
Target sequence (O43613 whole entry, looked up): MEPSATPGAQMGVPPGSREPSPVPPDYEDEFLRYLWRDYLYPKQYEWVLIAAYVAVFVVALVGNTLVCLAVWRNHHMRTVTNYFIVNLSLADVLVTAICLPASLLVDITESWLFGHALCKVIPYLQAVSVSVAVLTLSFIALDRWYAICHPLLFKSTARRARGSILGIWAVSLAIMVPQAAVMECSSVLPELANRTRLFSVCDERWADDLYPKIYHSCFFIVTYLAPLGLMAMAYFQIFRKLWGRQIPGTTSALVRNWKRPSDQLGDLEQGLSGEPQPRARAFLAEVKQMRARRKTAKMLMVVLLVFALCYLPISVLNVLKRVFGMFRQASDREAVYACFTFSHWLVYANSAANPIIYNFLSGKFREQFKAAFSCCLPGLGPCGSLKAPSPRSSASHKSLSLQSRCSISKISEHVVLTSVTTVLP
OX1R antag-2: antagonists of human orexin 1 receptor (OX1R) | inhibition, % at 6.6 µM | AID 485270 | OX1R-expressing cells, FRET antagonist read-out | 330,000 tested, 1.8% active | O43613; in the data active means inhibition mostly above about 38%, no sharp cut-off; inactive means mostly below about 40%;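 further: 0% = agonist challenge alone and 100% = reference antagonist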
OXTR potentiator: potentiates the human oxytocin receptor response; P30559; CHO-OTR cells, Fluo-8 calcium fluorescence, potentiator mode; 0% = oxytocin EC15, 100% = EC100; activation, % at 3 µM; 320,000 tested, 0.061% active;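 active means activation above that plate's cutoff, the mean activation of tested compounds plus 3 SD, cut at about 6.6% in these data, passing the limit was not always enough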;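 further: 100% uses oxytocin at 75 nM as the full agonist control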
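Replication – single well per compound, singlicate · Assay system – CHO cell line stably expressing human OTR · Timing – 6 min pre-incubation, 100 s read · Measure – normalized max/min fluorescence ratio, % activation · Doses – 3.0 µM, one dose · Detection – Fluo-8 calcium dye fluorescence · Probe or stimulus – oxytocin near EC15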
CHO parental Ca: counter-screen: ATP calcium response change in parental CHO cells; AID 463079; parental CHO-K1, ATP-induced calcium, Fluo-8 fluorescence; 330,000 tested, 0.63% active; inhibition, % at 5.6 µM;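 active means inhibition above that plate's mean sample inhibition plus 3 SD, cut at about 26% in these data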;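 further: 0% = ATP-challenged DMSO wells and 100% = DMSO wells without ATP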
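Material – parental CHO cells · Reagent – ATP stimulus · Compound – single nominal dose of 5.6 µM per compound · Detection – Fluo-8 fluorescence · Read-out basis – percent inhibition of calcium signal · Controls – ATP-challenged DMSO wells low, unchallenged DMSO wells high · Repeats – no replicates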
V1aR counter: activates human V1a receptor in oxytocin agonist counter-screen; P37288; CHO-V1R cells, Fluo-8 calcium fluorescence, agonist mode; 0% DMSO, 100% 3 nM vasopressin; activation, % at 3 µM; 320,000 tested, 0.25% active;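 active means activation above the mean activation of all tested compounds plus 3 SD, per screening run, cut at about 20% in these data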;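 further: signal is peak over basal fluorescence ratio across a 100 second FLIPR read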
OXTR ag confirm: human OXTR agonism, confirmation; shares compounds with OXTR ag; CHO-OTR cells, Fluo-8 calcium fluorescence, agonist; activation, % at 3 µM; 390 tested, 20% active;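 active means mean activation above about 20% derived from the earlier single-dose screen, limit read from the data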;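 further: peak over minimum fluorescence ratio per well during a 100 second FLIPR read; 0% = DMSO alone and 100% = oxytocin high control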
V1aR counter 3x: V1R agonism in triplicate, counter-screen for OXTR agonists | shares compounds with OXTR ag | CHO-V1R cells, Fluo-8 calcium fluorescence, agonist | activation, % at 3 µM | 390 tested, 10% active | AID 434991;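 active means mean activation over triplicate exceeds the hit threshold set in the earlier primary screen, cut at about 20% in these data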;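 further: peak over basal fluorescence ratio within a 100 second read; 0% = DMSO alone and 100% = 3 nM vasopressin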
OXTR pot cf: confirmation of human oxytocin receptor potentiators; shares compounds with OXTR potentiator; CHO-OTR cells, Fluo-8 calcium fluorescence, potentiation; scaled from low-dose to maximal oxytocin; activation, % at 3 µM; 180 tested, under 10 active; AID 434985;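 active means mean percent activation over triplicates above a cutoff set from solvent-only control plates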;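 further: compounds tested in the presence of an EC15 dose of oxytocin; 0% = EC15 oxytocin with DMSO and 100% = EC100 oxytocin with DMSO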
V1aR agonist cf: human V1a receptor agonism, confirmation; shares compounds with V1aR counter; CHO-V1R cells, Fluo-8 calcium fluorescence, agonist; activation, % at 3 µM; 180 tested, 20% active; AID 434964;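 active means average activation exceeds primary screen hit cutoff, cut at about 21% in these data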;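 further: peak over basal fluorescence ratio during a 100 s FLIPR read; 0% = DMSO only wells and 100% = 3 nM vasopressin wells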
OXTR ag counter: OXTR agonism, counter-screen for V1R agonists. activation, % at 3 µM. 180 tested, 10% active. shares compounds with V1aR counter. CHO-OTR cells, Fluo-8 calcium fluorescence, agonist;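 active means mean activation over three repeats above the cutoff from the earlier oxytocin receptor agonist screen, cut at about 20% in these data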;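 further: peak over minimum fluorescence ratio within a 100 second FLIPR read; 0% = DMSO only wells and 100% = oxytocin high control wells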
OX1R Ca confirm: confirmation of human orexin 1 receptor antagonists; shares compounds with OX1R antag-1; CHO/OX1R cells, orexin A calcium Fluo-8 fluorescence; inhibition, % at 5 µM; 1,100 tested, 38% active; AID 492963; in the data active means inhibition above about 29%;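 further: 0% = agonist challenge alone and 100% = reference antagonist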
CHO Ca triplic: signal in parental CHO cells, OX1R antagonist counter-screen; AID 492965; shares compounds with OX1R antag-1; 1,100 tested, 9.3% active; parental CHO-K1, ATP-induced calcium, Fluo-8 fluorescence; inhibition, % at 5.6 µM;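 active means inhibition above a per-plate limit, the mean inhibition of that plate's test compounds plus 3 SD, cut at about 25% in these data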;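 further: 0% = ATP challenge with DMSO and 100% = DMSO without ATP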
OX1R HTRF conf: confirmation of human orexin 1 receptor antagonists, HTRF format | inhibition, % at 6.6 µM | shares compounds with OX1R antag-2 | AID 492964 | 1,800 tested, 49% active | OX1R-expressing cells, HTRF antagonist assay; in the data active means inhibition above about 55%;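 further: CHO cells expressing OX1R stimulated with orexin A at about EC80; 0% = agonist challenge alone and 100% = reference antagonist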
CHO-K1 HTRF cnt: signal in parental CHO-K1 cells, OX1R antagonist counter-screen. shares compounds with OX1R antag-2. AID 493232. inhibition, % at 6.6 µM. 1,800 tested, 48% active. HTRF counterscreen; in the data active means inhibition above about 17%;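 further: 0% = agonist challenge with vehicle and 100% = vehicle alone without agonist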
The depositor's hits bear a star; x = not tested or not shown; + = active, no number.

SMILES | OXTR ag | OX1R antag-1 | OX1R antag-2 | OXTR potentiator | CHO parental Ca | V1aR counter | OX1R HTRF conf | CHO-K1 HTRF cnt | others
CCCCn1c(N)c(C(=O)OCC2CCCO2)c2nc3ccccc3nc21 (stereo not given) | 1 | 78* | 100* | -8 | -23 | 0 | 34 | 14 | OX1R Ca confirm=-3;CHO Ca triplic=-5
O=c1[nH]c(=S)[nH]c(O)c1N=Nc1cccc(S(=O)(=O)N2CCOCC2)c1 | 0 | -13 | 97* | 2 | -4 | 0 | 60* | 66*
NC(=O)c1ccc(N=Nc2c(O)[nH]c(=O)[nH]c2=O)cc1 | 0 | -3 | 26 | -4 | -10 | 1 | x | x
O=c1[nH]c(=O)n(-c2ccccc2)c(O)c1/C=C/C=Nc1ccccc1 | 16 | 6 | 16 | -8 | 0 | 13 | x | x
COC(=O)C1=C(c2ccc3ccccc3c2)C[C@@H]2CC[C@H]1N2C(=O)N1CCCCC1 | -1 | -11 | 3 | -5 | -22 | -1 | x | x
COC(=O)C1=C(c2ccc(F)cc2OCc2ccccc2)C[C@@H]2CC[C@H]1N2C(=O)NCCOc1ccccc1Cl | 3 | 56* | 31 | -8 | -23 | 4 | x | x | OX1R Ca confirm=19;CHO Ca triplic=-18
Cc1ccc(N=Nc2c(O)[nH]c(=O)[nH]c2=O)c([N+](=O)[O-])c1 | -1 | -8 | 124* | -2 | -3 | -1 | 38 | 56*
O=C(OCC(=O)c1ccc([N+](=O)[O-])cc1)/C(=C/c1ccc(Cl)cc1)NC(=O)c1ccccc1 | 0 | -18 | 23 | -2 | -15 | 0 | x | x
COC(=O)C1=C(c2ccc3ccccc3c2)C[C@@H]2CC[C@H]1N2C(=O)NCc1ccc(C(F)(F)F)cc1 | 0 | -12 | 4 | -8 | -24 | 1 | x | x
O=C(NC1CN2CCC1CC2)c1ccc(-c2ccc([N+](=O)[O-])cc2)o1 (stereo not given) | 0 | 0 | 84* | -3 | -3 | 1 | 41 | 56*
CCOC(=O)Cn1cc([N+](=O)[O-])nc1[N+](=O)[O-] | 0 | -14 | 92* | -3 | 0 | 0 | 42 | 53*
O=C(c1cc2cc(Br)ccc2[nH]1)N1CCC2(CC1)OCCO2 | 1 | -16 | 2 | -6 | -4 | 4 | x | x
COC(=O)C1=C(c2ccc(F)cc2OCc2ccccc2)C[C@@H]2CC[C@H]1N2C(=O)NCc1ccc2c(c1)OCO2 | -2 | 18 | 18 | -6 | -15 | 0 | x | x
COC(=O)C1=C(c2cccc(C#N)c2)C[C@@H]2CC[C@H]1N2C(=O)N1CCC(C)CC1 | -2 | -23 | 9 | -6 | -26 | -1 | x | x
Cc1c2cnn(CC(=O)N3CCC4(CC3)OCCO4)c(=O)c2c(C)n1Cc1ccccc1Cl | -1 | 5 | 5 | -6 | -1 | 0 | x | x
Cc1nc2c(=O)n(C)c(=O)nc-2n(C)n1 | 0 | 2 | + | 0 | -8 | 1 | 84* | 100*
CN(CCc1ccccc1)Cc1c[nH]c2ccccc12 | 1 | -10 | 10 | -5 | -3 | 2 | x | x
CCOc1cc2c(cc1OCC)-n1cccc1C(c1ccc(F)c(OC)c1)NC2 (stereo not given) | 22* | -7 | 5 | -7 | -1 | 15 | x | x | OXTR ag confirm=7;V1aR counter 3x=3
CN1CCN(c2ccc([N+](=O)[O-])c3no[n+]([O-])c23)CC1 | 19 | 13 | 77* | -24 | 22 | 28* | 74* | 107* | V1aR agonist cf=5;OXTR ag counter=5
COc1ccc(-n2c(O)c(/C=C/C=Nc3ccccc3)c(=O)[nH]c2=O)cc1 | 80* | 45* | 34 | -15 | 19 | 43* | x | x | OX1R Ca confirm=25;CHO Ca triplic=32*
O=C(O)c1ccccc1N=Nc1c(O)[nH]c(=O)[nH]c1=O | 0 | 3 | 111* | 5 | -9 | 0 | 39 | 76*
COC(=O)CCCC(NC(=S)N1CC2C[C@@H](C1)Cn1c2cccc1=O)C(=O)OC (stereo not given in full) | 0 | 5 | 10 | -12 | 4 | -1 | x | x
Cc1[nH]c2ccc(OC(F)(F)F)cc2c1CCNCc1cccc([N+](=O)[O-])c1 | 20* | 14 | 11 | -7 | 29* | 10 | x | x | OXTR ag confirm=13;V1aR counter 3x=8
COc1cccc(NC(=O)[C@@H](NC(=O)N2C[C@H]3C[C@@H](C2)c2cccc(=O)n2C3)C(C)C)c1 | 3 | -2 | 5 | 11* | -9 | 0 | x | x | OXTR pot cf=-1
Oc1ccccc1C1NCc2ccccc2-n2cccc21 (stereo not given) | 0 | -13 | 8 | -1 | -19 | -1 | x | x
SMILES | OXTR ag | OX1R antag-1 | OX1R antag-2 | OXTR potentiator | CHO parental Ca | V1aR counter | OX1R HTRF conf | CHO-K1 HTRF cnt | others
NCc1cc(=O)[nH]o1 | 0 | -3 | 10 | -4 | -3 | 1 | x | x
N#CC(C#N)=NNc1ccc(S(N)(=O)=O)cc1 | 0 | -4 | 84* | -5 | -4 | 0 | 19 | -1
O=C1/C(=C/c2ccccc2)C[C@@]2(O)[C@H]3Cc4ccc(O)c5c4[C@@]2(CCN3CC2CC2)C1O5 (stereo not given in full) | 3 | 17 | 11 | -5 | 11 | 1 | x | x
CNc1ccc2oc(C[C@H]3O[C@@]4(CC[C@H]3C)O[C@H]([C@H](C)C(=O)c3ccc[nH]3)[C@H](C)C[C@H]4C)nc2c1C(=O)O | 75* | 67* | 20 | -26 | 59* | 15 | x | x | OXTR ag confirm=122*;V1aR counter 3x=134*
CC(C)(C#CCCCCC#CC(C)(C)[N+](C)(C)C)[N+](C)(C)C | 0 | 3 | 10 | 1 | -6 | 1 | x | x
O=C(NC1CCCCC1)[C@@H]1CC=C[C@@H]2CCN(Cc3ccccc3)C(=O)[C@@H]21 | -1 | 42 | 75* | -2 | -13 | 0 | 74* | -2 | OX1R Ca confirm=47*;CHO Ca triplic=-8
Cn1c(=O)c2nncnc2n(C)c1=O | -1 | -12 | 125* | 0 | -4 | 1 | 45 | 75*
